Data from ChEMBL document CHEMBL4765333, “Novel NO-releasing scopoletin derivatives induce cell death via mitochondrial apoptosis pathway and cell cycle arrest” (Eur J Med Chem, 2020).
The source made the active and inactive calls. The rule behind the calls is not given here.

Key:
[1] = system: MDA-MB-231; assay: Induction of apoptosis in human MDA-MB-231 cells assessed as viable cells at 1 uM after 24 hrs by Annexin V/propidium iodide based flow cytometric analysis (reference value: 99%); assay type: functional; conditions: read-out: Activity
In short: (§1)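 MDA-MB-231 cells (2×10^5/well) attached 24 h, then treated 24 h with 1, 1.5, 2 or 3 µM, DMSO as control. Cells harvested, PBS-washed, resuspended in binding buffer, stained with Annexin V and PI for 30 min at 37°C in the dark, and analysed by flow cytometry for quadrant percentages; three experiments.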

[2] = system: MDA-MB-231; assay: Induction of apoptosis in human MDA-MB-231 cells assessed as viable cells at 1.5 uM after 24 hrs by Annexin V/propidium iodide based flow cytometric analysis (reference value: 99%); assay type: functional; conditions: read-out: Activity; in short: as §1
[3] = system: MDA-MB-231; assay: Induction of apoptosis in human MDA-MB-231 cells assessed as necrotic cells at 3 uM after 24 hrs by Annexin V/propidium iodide based flow cytometric analysis (reference value: 0.019%); assay type: functional; in short: as §1
[4] = system: MDA-MB-231; assay: Induction of intracellular reactive oxygen species generation in human MDA-MB-231 cells at 1 uM measured after 24 hrs by DCFH-DA staining based flow cytometry analysis relative to control; assay type: functional
In short: (§2)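 MDA-MB-231 cells at 2×10^5 cells/well, grown 24 h, exposed 24 h to compound (1, 1.5, 2 µM) or DMSO control. Cells then took up DCFH-DA for 30 min at 37°C in the dark, were PBS-washed, resuspended in serum-free medium and analysed by flow cytometry. Relative DCF level vs control; mean ± SD, n = 3.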

[5] = system: HepG2; assay: Anticancer activity against human HepG2 cells assessed as inhibition of cell proliferation measured after 48 hrs by MTT assay; assay type: functional, cell-based; conditions: HepG2, 48 h
In short: (§3)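 Cells seeded at ~5,000/well, grown 24 h to partial monolayer, then exposed 48 h at 37°C, 5% CO2 to 0.5, 1, 2, 4, 10 and 20 µM (DMSO ≤0.1%). MTT final 0.5 mg/ml for 4 h, formazan dissolved in DMSO, A570. Survival expressed as % of untreated control; IC50 from dose-response curves; three independent experiments. MDA-MB-231, MCF-7, HepG2 in DMEM; A549 and LO-2 in RPMI-1640; 10% FBS.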

[6] = system: MDA-MB-231; assay: Induction of cell cycle arrest in human MDA-MB-231 cells assessed as accumulation at S phase at 2 uM measured after 24 hrs by propidium iodide staining based flow cytometric method (reference value: 36.25%); assay type: functional
[7] = system: A549; assay: Anticancer activity against human A549 cells assessed as inhibition of cell proliferation measured after 48 hrs by MTT assay; assay type: functional, cell-based; conditions: A549, 48 h
In short: as §3, with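 “experiments.” for “experiments. MDA-MB-231, MCF-7, HepG2 in DMEM; A549 and LO-2 in RPMI-1640; 10% FBS.”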

[8] = Prodrug release in human MDA-MB-231 cells assessed as increase in intracellular NO level at 1 to 10 uM measured after 2.5 hrs by DAF-FM DA reagent based scanning electron microscopy; assay type: ADME, cell-based; conditions: mda-mb-231, 2.5 h, in the assay text read “laser scanning confocal microscopy” for “scanning electron microscopy”, dose 1-10 µM
In short: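 After 24 h growth at 5×10^4 cells/well, MDA-MB-231 cells loaded with DAF-FM DA (5 µM) 30 min at 37°C, 5% CO2, PBS-washed, then incubated 2.5 h with compound at 1 or 10 µM (scopoletin at 10 µM). NO fluorescence imaged by laser scanning confocal microscopy.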

[9] = system: MDA-MB-231; assay: Induction of mitochondrial membrane potential depolarization in human MDA-MB-231 cells assessed as proportion of cells with hyperpolarized MMP at 1 uM incubated for 18 hrs by JC-1 staining based flow cytometry (reference value: 98.4%); assay type: functional
[10] = Anticancer activity against human MDA-MB-231 cells assessed as inhibition of cell proliferation measured after 48 hrs by MTT assay; assay type: functional, cell-based; conditions: MDA-MB-23, 48 h; in short: as §3
[11] = system: MDA-MB-231; assay: Induction of cell cycle arrest in human MDA-MB-231 cells assessed as accumulation at S phase at 1 uM measured after 24 hrs by propidium iodide staining based flow cytometric method (reference value: 36.25%); assay type: functional
[12] = system: L02; assay: Cytotoxicity against human L02 cells assessed as reduction in cell viability measured after 48 hrs by MTT assay; assay type: cell-based; conditions: L02, 48 h; in short: as §3
[13] = system: MDA-MB-231; assay: Induction of apoptosis in human MDA-MB-231 cells assessed as late apoptotic cells at 3 uM after 24 hrs by Annexin V/propidium iodide based flow cytometric analysis (reference value: 0.038%); assay type: functional; in short: as §1
[14] = system: MDA-MB-231; assay: Induction of mitochondrial membrane potential depolarization in human MDA-MB-231 cells assessed as proportion of cells with hyperpolarized MMP at 1.5 uM incubated for 18 hrs by JC-1 staining based flow cytometry (reference value: 98.4%); assay type: functional
[15] = Antiproliferative activity against human MDA-MB-231 cells assessed as inhibition of cell proliferation rate at 4 uM measured after 48 hrs by MTT assay; assay type: functional; conditions: MDA-MB-23
In short: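 MDA-MB-231 cells in DMEM with 10% FBS, ~5,000 cells/well, 24 h attachment, then compound for 48 h at 37°C, 5% CO2. MTT 0.5 mg/ml final for 4 h, DMSO solubilization, absorbance 570 nm; inhibition relative to untreated cells; experiments done three times.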

[16] = system: MDA-MB-231; assay: Induction of intracellular reactive oxygen species generation in human MDA-MB-231 cells at 2 uM measured after 24 hrs by DCFH-DA staining based flow cytometry analysis relative to control; assay type: functional; in short: as §2
[17] = system: MDA-MB-231; assay: Inhibition of colony formation in human MDA-MB-231 cells assessed as fewer and smaller colonies at 0.5 to 1 uM incubated for 24 hrs followed by culturing in fresh medium for 10 days by crystal violet staining based assay; assay type: functional, cell-based; conditions: dose 0.5-1 µM
In short: (§4)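 MDA-MB-231 seeded at 1.5×10^3 cells/well, 24 h attachment, then 24 h exposure to compound (0.25, 0.5, 1 µM) or DMSO; fresh medium for a further 10 days. Fixed in 4% paraformaldehyde 0.5 h at 4°C, crystal violet stained, dye dissolved in DMSO and absorbance read at 590 nm; performed three times.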

[18] = system: MDA-MB-231; assay: Inhibition of colony formation in human MDA-MB-231 cells at 0.25 uM incubated for 24 hrs followed by culturing in fresh medium for 10 days by crystal violet staining based assay; assay type: functional, cell-based; in short: as §4
[19] = system: MDA-MB-231; assay: Induction of cell cycle arrest in human MDA-MB-231 cells assessed as accumulation at S phase at 1.5 uM measured after 24 hrs by propidium iodide staining based flow cytometric method (reference value: 36.25%); assay type: functional

IC50 [5]: 2.81 µM
IC50 [7]: 4.18 µM
Drug metabolism [8]: Metabolite_Detected
SMILES: COc1cc2cc(N)c(=O)oc2cc1OCCCOc1no[n+]([O-])c1S(=O)(=O)c1ccccc1
viability at 1 µM [1]: 87.9%
viability at 1.5 µM [2]: 75.7%
Activity [3]: 0.31%
fold change (FC) [4]: 1.31
Activity [6]: 20.82%
Activity [9]: 93.2%
IC50 [10]: 1.23 µM
Activity [11]: 28.05%
IC50 [12]: 9.16 µM
Activity [13]: 20.5%
Activity [14]: 81.4%
inhibition at 4 µM [15]: 91.2%
fold change (FC) [16]: 2.16
inhibition [17]: Active
inhibition [18]: Active
Activity [19]: 22.92%
